Hits are enriched below; roughly 3.7% of the tested compounds scored in any of these assays.
EP2 modulator = EP2 receptor modulators, cAMP readout, primary screen, cell-based, HTRF cAMP, PGE2 stimulation; EP2-expressing cells, cAMP HTRF FRET, PGE2 co-stimulation; 0.83% of 260,000 active; AID 940, 2007; induction, % at 25 µM; Prostaglandin E2 receptor EP2 subtype (Homo sapiens), P43116;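 active = compounds whose cAMP rise, as percent of the full-agonist control response, exceeds 60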;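 note: rat C6 glioma line stably carrying human EP2 under a CMV promoter; the protocol text gives 20 µM as final concentration; 100% = response of wells given 1 µM PGE2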
CHO parental Ca = ATP-evoked calcium signal inhibitors, parental CHO, primary screen, counter-screen for OX1R antagonist project, cell-based, fluorescence, Fluo-8 calcium dye; parental CHO-K1, ATP-induced calcium, Fluo-8 fluorescence; inhibition, % at 5.6 µM; 0.63% of 330,000 active; AID 463079, 2010;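 active = inhibition above that plate's mean sample inhibition plus 3 SD, cut at about 26% in these data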;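 note: 0% = ATP-challenged DMSO wells and 100% = DMSO wells without ATP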
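Test system: untransfected parental CHO cell line; also added: ATP stimulus; dosing: 5.6 µM, single dose; signal: calcium-sensitive Fluo-8 fluorescence; measure: percent inhibition of ATP-evoked calcium rise, normalized to controls; benchmarks: low control ATP plus DMSO, high control DMSO only; replication: one well per compound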
GPR7 antag = GPR7 receptor antagonists, primary screen, cell-based, fluorescence, single concentration; Neuropeptides B/W receptor type 1 (Homo sapiens), P48145; GPR7-expressing cells, fluorescence antagonist assay; inhibition, % at 4.4 µM; 1.1% of 290,000 active; in the data active = inhibition above about 16%, passing the limit was not always enough;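 note: cells stimulated with the agonist NPW; 0% = agonist with vehicle and 100% = vehicle without agonist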
Target sequence (P48145 whole entry, looked up): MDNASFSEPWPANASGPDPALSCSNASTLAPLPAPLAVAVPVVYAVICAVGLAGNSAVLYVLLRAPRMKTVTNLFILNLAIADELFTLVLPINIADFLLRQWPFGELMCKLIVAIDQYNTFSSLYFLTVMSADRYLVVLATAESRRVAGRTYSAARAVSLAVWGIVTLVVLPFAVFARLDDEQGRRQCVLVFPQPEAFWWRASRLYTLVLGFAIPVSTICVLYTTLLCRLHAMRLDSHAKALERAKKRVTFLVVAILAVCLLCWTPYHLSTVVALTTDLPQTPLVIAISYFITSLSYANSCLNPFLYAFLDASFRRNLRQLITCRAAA
OX1R antag-1 = OX1R (HCRTR1) antagonists, primary screen, fluorescence, CHO/OX1R cells, Fluo-8 calcium, orexin A; Fluo-8 calcium fluorescence; AID 434989, 2010; 0.43% of 330,000 active; Orexin/Hypocretin receptor type 1 (Homo sapiens), O43613; inhibition, % at 5 µM;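 active = inhibition above its plate's threshold, mean inhibition of all tested compounds on the plate plus 3 SD, cut at about 37% in these data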;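 note: 0% = orexin A challenge wells and 100% = SB-334867-A antagonist wells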
PGE2 EP2 inh = human EP2 receptor antagonists, primary screen, TR-FRET cAMP, C6 glioma cells; Prostaglandin E2 receptor EP2 subtype (Homo sapiens), P43116; C6 glioma cells expressing human EP2; cells stimulated with saturating PGE2; inhibition, % at 25 µM; 0.52% of 260,000 active; AID 1422, 2008;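 active = percent inhibition above 40 after rounding to a whole number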;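 note: rat C6 glioma host cells with rolipram phosphodiesterase inhibitor present; the protocol text gives 20 µM as final concentration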
OX1R antag-2 = antagonists of human orexin 1 receptor (OX1R) | Orexin/Hypocretin receptor type 1 (Homo sapiens), O43613 | OX1R-expressing cells, FRET antagonist read-out | inhibition, % at 6.6 µM | 1.8% of 330,000 active | AID 485270, 2010; in the data active = inhibition mostly above about 38%, no sharp cut-off; inactive = mostly below about 40%;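 note: 0% = agonist challenge alone and 100% = reference antagonist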
* marks the source's active call; other numbers are inactive results; · = not tested or not shown.

SMILES	EP2 modulator	CHO parental Ca	GPR7 antag	OX1R antag-1	PGE2 EP2 inh	OX1R antag-2
COc1ccc(C(=O)NN2CCCCC2)cc1OC	16	-5	3	-21	3	-1
CC(C)(C)NC(=O)CSc1nnc2c3ccccc3nc(C(C)(C)C)n12	-107	·	·	·	11	·
CN1/C(=C\C(=O)COC(=O)c2ccc(O)cc2)C(C)(C)c2ccccc21	-23	54*	-14	47*	9	29
CC(=O)Nc1cccc(C(=O)OCc2csc(CC(=O)Nc3ccccc3C)n2)c1	·	-35	·	16	·	4
COC(=O)c1c(C)nc2c(c(SC)nn2-c2ccccc2)c1N	63*	-8	-8	-17	12	24
CCN(Cc1ccccc1)S(=O)(=O)c1cc(C(=O)NC(C)C2CC3CCC2C3)ccc1OC (stereo unspecified)	9	-40	0	-26	8	21
CC(C)CCNC(=O)C1CC(c2ccc(C(F)(F)F)cc2)=NO1 (stereo unspecified)	-15	52*	·	-4	7	53
O=C(O)c1ccccc1N(c1ccccc1)c1ccccc1	·	-7	·	-16	·	4
Cc1ccc(S(=O)(=O)Nc2ccc3nc(-c4cccnc4)[nH]c3c2)cc1	-72	·	·	·	9	·
CC1=CC(C)(C)n2c(O)c(N=N)c3c(C)ccc1c32	82*	-17	-23	-23	11	6
CC(NCc1ccccc1Cl)C(=O)Nc1ccc(C#N)cc1 (stereo unspecified)	-18	-16	18*	-19	3	4
Cc1cccc(NC(=O)C2CCN(S(=O)(=O)c3cccc4nsnc34)CC2)c1	-49	4	2	4	6	31
CSc1ccccc1OCc1cc(C(=O)N2CCc3c(Cl)cccc3C2)no1	·	58*	-9	62*	·	42
O=C(C1CC1)N1CCN=C1SCc1ccc(F)cc1	10	-9	-5	-15	12	14
CC1(C)Cc2ccccc2-c2nc3n(c(=O)c21)CCCS3	64*	-15	-7	-17	8	17
COc1ccc(CC2(CO)CCN(CC3=Cc4cc(Cl)ccc4OC3)CC2)cc1	-78	64*	5	43*	15	70
CC(C)(C)OC(=O)NCCCCCNC(=O)c1[nH]cnc1C(=O)N[C@@H](Cc1ccccc1)C(=O)OCc1ccccc1	6	47*	-23	73*	13	8
CN(C(=O)c1cccc(C(=O)N(C)c2ccccc2)c1)c1ccccc1	·	-10	-11	-19	·	8
O=c1c2cccc3c2c(nn1CN1CCOCC1)-c1ccccc1-3	-48	-12	-8	0	8	71*
CCc1ccc(NC(=O)Cn2nc(C(F)(F)F)c3c2CCC3)cc1	8	40*	-22	1	-2	24
OCCCNC(=S)Nc1ccc2nc(-c3ccccn3)c(-c3ccccn3)nc2c1	11	-11	-1	-13	11	75*
CCn1c(OC)nc2c1c(=O)n(C)c(=O)n2C	2	-9	8	-5	12	22
Cc1ccc(C(=O)c2ccc([N+](=O)[O-])cc2)cc1C	47	-5	-6	-11	11	20
C[C@@]12C[C@H](O)[C@@H]3[C@H](CCC4=CC(=O)CC[C@]43C)[C@H]1CC[C@H]2c1csc(N)n1	-24	·	·	·	66*	·
CCOc1cc(C(=O)Nc2ncn[nH]2)cc(OCC)c1OCC	-2	-4	-14	1	9	26
CCn1c(C)csc1=NC(=O)c1ccccc1	10	-3	-14	-6	2	76*
CCOC(=O)Cn1c(C(=O)OCC)cc2sccc21	19	2	3	0	3	30
COc1ccc(NS(=O)(=O)c2cccc(N/C(=N\S(=O)(=O)c3ccccc3)c3ccc(F)cc3)c2)cc1	4	7	21*	13	9	8
O=[N+]([O-])c1c(Nc2ccccc2O)ccc2nonc12	4	2	-18	-20	8	59*
CC1(C)[C@@H]2CC[C@@]1(CS(=O)(=O)Nc1ccccc1)C(=O)C2	24	·	·	·	51*	·
